Each compound was assayed on T1, OR9K2 R207H. Conditions: stereoisomer not certain.
T1 sequence (whole entry): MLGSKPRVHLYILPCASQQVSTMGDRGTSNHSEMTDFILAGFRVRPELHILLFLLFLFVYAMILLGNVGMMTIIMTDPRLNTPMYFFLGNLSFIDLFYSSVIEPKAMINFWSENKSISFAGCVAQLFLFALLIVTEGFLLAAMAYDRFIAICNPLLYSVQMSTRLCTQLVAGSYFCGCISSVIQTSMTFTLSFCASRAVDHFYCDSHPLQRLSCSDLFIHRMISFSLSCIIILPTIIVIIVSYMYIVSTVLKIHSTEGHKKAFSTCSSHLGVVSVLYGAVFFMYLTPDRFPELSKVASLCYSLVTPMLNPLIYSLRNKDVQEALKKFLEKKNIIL
In short: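 Assay methods differ from source to source, frequently being transient luciferase assays in mammalian cell lines. For each receptor–molecule pair, the label responsive (active) applies when the original authors judged the measured signal statistically different from baseline, and non-responsive (inactive) applies otherwise.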

Odorant receptor agonist call, inactive:
CC1=NC(C)C(C)S1 (stereo not drawn)
CC1=C(O)C(=O)C(C)O1 (stereo not drawn)
CCCC(S)CCOC(C)=O (stereo not drawn)
Cc1cnc(C)c(C)n1
CCC1OC(C)=C(O)C1=O (stereo not drawn)
CC1=C(O)C(=O)OC1C (stereo not drawn)
CCC1OC(=O)C(O)=C1C (stereo not drawn)
CCCCCCC=CCCC=O

— the M2OR odorant receptor database
